Calls of active or inactive are those of the source. The rule behind the calls is not given here.
Experiments:
[1] = tested on: TAR DNA-binding protein 43 (Homo sapiens), Q13148 [K181E]; assay: Inhibition of doxycycline induced TDP-43 K181E mutant anisosomes formation in human U2OS cells expressing ALS-causing TDP-43 K181E mutant anisosomes assessed as change in TDP-43 droplets morphology at 1 to 10 uM incubated for 24 hrs by fluorescence imaging analysis; format: cell-based; details: dose 1-10 µM
How it was run: (§1)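 U2OS cells stably expressing inducible TDP-43 K181E or NCOR2 anisosomes, treated with compound for 24 h (10uM, or a concentration series), then fixed and imaged; fraction of demixing cells quantified from fluorescent images.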

[2] = target: TAR DNA-binding protein 43 (Homo sapiens) (UniProt Q13148); assay: Inhibition of human TDP-43 in human SH-SY5Y cells assessed a splicing changes in normal STMN2 mRNA at 10 uM incubated for 24 hrs by qPCR analysis; format: cell-based
How it was run: (§2)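 SH-SY5Y neuron-like cells (DMEM/F12, 10% FBS) given compound at 10uM final for 24 h; total RNA then harvested and normal and cryptic spliced STMN2 mRNA quantified by real-time PCR.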

[3] = target: Nuclear receptor corepressor 2 (Homo sapiens) (UniProt Q9Y618); assay: Inhibition of doxycycline induced NCOR2 anisosomes formation in human U2OS cells expressing ALS-causing NCOR2 anisosomes assessed as change in NCOR2 droplets morphology at 10 uM incubated for 24 hrs by fluorescence imaging analysis; format: cell-based; how it was run: as §1
DLD-1 [4] = assay: Inhibition of sodium arsenite induced stress granule formation in human DLD-1 cells at 10 uM incubated for 24 hrs followed by sodium arsenite stimulation for 1 hr by G3BP1 staining based immunostaining analysis; format: functional, cell-based
How it was run: (§3)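 DLD1 cells on glass-bottom plates treated with compound at 10uM for 24 h, then 250uM sodium arsenite for 1 h; DMSO control. Fixed in 4% PFA 10 min RT, permeabilized, blocked (5% BSA, 0.1% Triton X-100), stained with anti-G3BP1 and anti-NPM1 (1:100, 1 h RT), secondaries 1:1000 30 min, DAPI; spinning-disc confocal max-projection images analysed.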

DLD-1 [5] = assay: Inhibition of doxycycline induced TDP-43 2KQ mutant anisosomes formation in human DLD-1 cells expressing TDP-43 2KQ mutant anisosomes at 10 uM incubated for 24 hrs by fluorescence imaging analysis; format: cell-based
How it was run: (§4)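 Stable lentivirally transduced DLD1 (single-cell clones sorted by fluorescence) or U2OS lines expressing inducible TDP-43 anisosomes; plated 4000 cells/well, overnight, then compound 24 h; cells fixed, fluorescent anisosomes imaged on ImageExpress HTai and anisosome number per cell quantified.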

U2OS = assay: Inhibition of doxycycline induced TDP-43 2KQ mutant anisosomes formation in human U2OS cells expressing TDP-43 2KQ mutant anisosomes at 10 uM incubated for 24 hrs by fluorescence imaging analysis; format: cell-based; how it was run: as §4
SH-SY5Y = assay: Inhibition of TDP-43 2KQ mutant in human SH-SY5Y cells assessed a splicing changes in cryptic STMN2 mRNA at 10 uM incubated for 24 hrs by qPCR analysis; format: cell-based; how it was run: as §2
DLD-1 [6] = assay: Inhibition of sodium arsenite stimulated human DLD-1 cells assessed as change in nucleolus morphology at 10 uM incubated for 24 hrs followed by sodium arsenite stimulation for 1 hr by NPM1 staining based immunostaining analysis; format: functional, cell-based; how it was run: as §3

Sequence of TAR DNA-binding protein 43 (Homo sapiens), Q13148 [K181E] (Q13148 whole entry K181E): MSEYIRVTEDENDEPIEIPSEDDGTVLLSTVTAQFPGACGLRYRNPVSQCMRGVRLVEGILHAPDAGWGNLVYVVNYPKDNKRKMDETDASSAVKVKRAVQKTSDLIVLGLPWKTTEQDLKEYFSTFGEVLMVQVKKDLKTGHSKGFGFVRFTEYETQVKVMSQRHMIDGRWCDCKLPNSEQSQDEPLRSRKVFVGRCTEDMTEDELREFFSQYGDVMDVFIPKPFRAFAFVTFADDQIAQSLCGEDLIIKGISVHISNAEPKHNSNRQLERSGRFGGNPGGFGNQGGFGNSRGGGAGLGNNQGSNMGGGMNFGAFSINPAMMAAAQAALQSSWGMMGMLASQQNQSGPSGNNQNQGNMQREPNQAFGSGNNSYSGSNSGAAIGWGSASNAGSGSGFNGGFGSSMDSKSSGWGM
Sequence of TAR DNA-binding protein 43 (Homo sapiens) (Q13148 whole entry, canonical isoform): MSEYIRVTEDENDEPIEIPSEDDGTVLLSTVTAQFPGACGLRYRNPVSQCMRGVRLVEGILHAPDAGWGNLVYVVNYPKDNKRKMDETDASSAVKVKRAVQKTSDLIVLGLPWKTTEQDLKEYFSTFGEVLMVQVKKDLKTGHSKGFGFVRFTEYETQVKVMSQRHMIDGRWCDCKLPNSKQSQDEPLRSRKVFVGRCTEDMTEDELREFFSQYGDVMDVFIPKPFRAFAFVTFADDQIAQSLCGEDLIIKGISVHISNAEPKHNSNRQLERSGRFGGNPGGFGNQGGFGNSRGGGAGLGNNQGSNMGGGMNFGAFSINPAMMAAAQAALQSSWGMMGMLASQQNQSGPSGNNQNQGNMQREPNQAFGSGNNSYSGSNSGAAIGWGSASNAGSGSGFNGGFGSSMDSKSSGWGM
Sequence of Nuclear receptor corepressor 2 (Homo sapiens) (Q9Y618 whole entry): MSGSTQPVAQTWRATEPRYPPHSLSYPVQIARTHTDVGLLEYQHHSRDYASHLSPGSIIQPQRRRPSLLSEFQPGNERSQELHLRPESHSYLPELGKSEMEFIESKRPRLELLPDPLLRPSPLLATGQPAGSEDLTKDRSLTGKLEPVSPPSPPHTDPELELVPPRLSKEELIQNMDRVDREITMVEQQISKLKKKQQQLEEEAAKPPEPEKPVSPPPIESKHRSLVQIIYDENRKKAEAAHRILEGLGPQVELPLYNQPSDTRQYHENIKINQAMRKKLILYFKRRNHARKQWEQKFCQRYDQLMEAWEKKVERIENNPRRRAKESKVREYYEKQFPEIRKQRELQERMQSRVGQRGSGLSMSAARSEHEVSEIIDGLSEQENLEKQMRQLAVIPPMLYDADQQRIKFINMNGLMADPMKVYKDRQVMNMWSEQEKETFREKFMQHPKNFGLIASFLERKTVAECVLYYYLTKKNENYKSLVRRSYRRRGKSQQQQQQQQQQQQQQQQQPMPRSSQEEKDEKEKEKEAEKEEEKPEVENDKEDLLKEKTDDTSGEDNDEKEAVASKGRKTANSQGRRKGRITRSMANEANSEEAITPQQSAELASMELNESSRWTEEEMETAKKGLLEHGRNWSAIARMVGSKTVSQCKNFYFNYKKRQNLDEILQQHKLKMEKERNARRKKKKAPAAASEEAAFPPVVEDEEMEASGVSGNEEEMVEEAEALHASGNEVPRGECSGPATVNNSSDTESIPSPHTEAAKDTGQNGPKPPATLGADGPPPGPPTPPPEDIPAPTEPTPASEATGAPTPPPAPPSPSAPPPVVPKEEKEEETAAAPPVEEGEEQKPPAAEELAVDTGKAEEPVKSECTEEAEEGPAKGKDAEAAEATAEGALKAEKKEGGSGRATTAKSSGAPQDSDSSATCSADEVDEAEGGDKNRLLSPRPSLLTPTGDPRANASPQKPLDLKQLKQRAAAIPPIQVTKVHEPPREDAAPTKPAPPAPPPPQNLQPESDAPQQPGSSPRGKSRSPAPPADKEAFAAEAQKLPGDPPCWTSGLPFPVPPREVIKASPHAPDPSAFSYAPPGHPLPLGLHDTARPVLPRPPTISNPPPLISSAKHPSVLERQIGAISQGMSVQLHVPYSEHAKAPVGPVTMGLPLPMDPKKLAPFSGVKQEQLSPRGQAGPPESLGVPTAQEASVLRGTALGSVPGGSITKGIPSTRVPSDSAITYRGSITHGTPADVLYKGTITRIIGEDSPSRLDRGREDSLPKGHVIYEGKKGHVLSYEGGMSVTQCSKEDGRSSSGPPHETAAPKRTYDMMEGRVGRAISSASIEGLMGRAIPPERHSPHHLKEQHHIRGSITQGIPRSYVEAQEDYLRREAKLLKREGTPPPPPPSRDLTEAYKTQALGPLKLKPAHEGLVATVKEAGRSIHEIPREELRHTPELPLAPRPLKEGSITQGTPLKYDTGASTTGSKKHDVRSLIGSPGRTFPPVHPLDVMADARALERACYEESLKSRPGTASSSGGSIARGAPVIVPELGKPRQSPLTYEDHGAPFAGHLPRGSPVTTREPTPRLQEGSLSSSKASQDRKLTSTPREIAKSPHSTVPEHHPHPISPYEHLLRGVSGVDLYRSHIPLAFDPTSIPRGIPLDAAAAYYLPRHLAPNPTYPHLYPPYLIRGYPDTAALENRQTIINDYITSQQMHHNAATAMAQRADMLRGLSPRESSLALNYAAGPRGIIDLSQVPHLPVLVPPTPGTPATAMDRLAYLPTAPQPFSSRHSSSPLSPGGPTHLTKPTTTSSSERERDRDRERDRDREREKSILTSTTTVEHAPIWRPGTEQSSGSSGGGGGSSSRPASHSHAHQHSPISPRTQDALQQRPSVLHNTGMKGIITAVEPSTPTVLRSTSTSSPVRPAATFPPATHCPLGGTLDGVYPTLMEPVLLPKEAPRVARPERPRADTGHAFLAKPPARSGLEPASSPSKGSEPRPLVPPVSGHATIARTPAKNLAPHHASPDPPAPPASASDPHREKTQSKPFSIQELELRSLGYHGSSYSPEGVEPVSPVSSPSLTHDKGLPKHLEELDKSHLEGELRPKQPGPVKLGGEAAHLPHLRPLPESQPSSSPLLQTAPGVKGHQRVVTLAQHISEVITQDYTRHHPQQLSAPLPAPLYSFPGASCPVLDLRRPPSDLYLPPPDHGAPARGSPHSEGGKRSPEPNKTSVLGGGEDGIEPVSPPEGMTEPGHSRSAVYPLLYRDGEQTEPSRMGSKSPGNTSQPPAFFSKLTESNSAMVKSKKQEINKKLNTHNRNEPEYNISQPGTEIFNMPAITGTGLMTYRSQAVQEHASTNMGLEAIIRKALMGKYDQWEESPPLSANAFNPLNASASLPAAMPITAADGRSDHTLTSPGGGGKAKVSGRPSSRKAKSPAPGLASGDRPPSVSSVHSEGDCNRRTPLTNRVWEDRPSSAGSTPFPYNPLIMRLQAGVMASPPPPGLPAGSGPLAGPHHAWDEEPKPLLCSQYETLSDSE

Row | inhibition [1] | inhibition [2] | inhibition [3] | Compound | inhibition (DLD-1 [4]) | inhibition (DLD-1 [5]) | inhibition (U2OS) | inhibition (SH-SY5Y) | inhibition (DLD-1 [6])
1 | inactive | inactive | Active | COc1ccc(NC(=O)Cn2c(SCc3ccc(F)cc3)nc3cccnc32)cc1OC | inactive |  |  |  | 
2 |  | inactive |  | Cc1ccc(CCNc2ncnc3onc(C)c23)cc1 | inactive | inactive | inactive | Active | 
3 |  | inactive |  | COc1ccc(S(=O)(=O)NCC(c2ccco2)S(=O)(=O)c2cccs2)cc1F (centres undefined) | inactive |  |  |  | 
4 | Active | inactive | Active | C=C1C(=O)O[C@H]2C3=C(C)CCC[C@]3(C)C(=O)C[C@@H]12 | Active | Active | Active |  | Active
5 | Dose-Dependent Effect | inactive | inactive | COc1ccc2[nH]c(=O)c3c(c2c1)OC(C)(C)C=C3 | inactive | Active | Active |  | 
